Results: ChEMBL document CHEMBL1921722, “In vitro and in vivo evaluation of select kahalalide F analogs with antitumor and antifungal activities” (Bioorg Med Chem, 2011)
pIC50: −log10 of the molar value. In brackets after ≈: the same amount, converted by molar mass. Activity calls are given as the source filed them.

Assays:
SF-268 [1] = assay: Cytotoxicity against human SF268 cells assessed as cell growth at 80 nM by sulforhodamine B assay relative to control; type: functional; settings: read-out: Activity
OVCAR-4 = assay: Cytotoxicity against human OVCAR4 cells assessed as cell growth at 8 nM by sulforhodamine B assay relative to control; type: functional; settings: read-out: Activity
OVCAR-3 = assay: Cytotoxicity against human OVCAR3 cells by sulforhodamine B assay; type: functional
Outline: (§1)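 NCI Developmental Therapeutics Program 60-cell-line human tumor panel screen, run at NCI. A single-concentration pre-screen was followed by a five-concentration dose-response in 10-fold steps. GI50 is the concentration that reduces growth of treated cells to half that of untreated control cells. TGI is the concentration that completely halts growth.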

NCI/ADR-RES = assay: Cytotoxicity against human NCI/ADR-RES cells assessed as cell growth at 8 nM by sulforhodamine B assay relative to control; type: functional; settings: read-out: Activity
SK-OV-3 [2] = assay: Cytotoxicity against human SKOV3 cells assessed as cell growth at 800 nM by sulforhodamine B assay relative to control; type: functional; settings: read-out: Activity
SK-MEL-28 = assay: Cytotoxicity against human SK-MEL-28 cells assessed as cell growth at 80 nM by sulforhodamine B assay relative to control; type: functional; settings: read-out: Activity
LOX IMVI = assay: Cytotoxicity against human LOXIMVI cells assessed as cell growth at 80 uM by sulforhodamine B assay relative to control; type: functional; settings: read-out: Activity
Hs-578T [3] = assay: Cytotoxicity against human Hs578T cells assessed as cell growth at 8 nM by sulforhodamine B assay relative to control; type: functional; settings: read-out: Activity
SW-620 = assay: Cytotoxicity against human SW620 cells assessed as cell growth at 800 nM by sulforhodamine B assay relative to control; type: functional; settings: read-out: Activity
SF-268 [4] = assay: Cytotoxicity against human SF268 cells by sulforhodamine B assay; type: functional
SK-OV-3 [5] = assay: Cytotoxicity against human SKOV3 cells assessed as cell growth at 80 nM by sulforhodamine B assay relative to control; type: functional; settings: read-out: Activity
786-0 [6] = assay: Cytotoxicity against human 786-0 cells assessed as cell growth at 80 nM by sulforhodamine B assay relative to control; type: functional; settings: read-out: Activity
Outline: (§2)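 Run at NCI in the DTP 60-cell-line human tumor panel by standard procedure. Compounds were first screened at a single concentration, then tested at five tenfold-spaced concentrations. GI50 is the concentration reducing treated-cell growth to half that of untreated controls; TGI is the concentration completely halting growth.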

BT-549 = assay: Cytotoxicity against human BT549 cells assessed as cell growth at 800 nM by sulforhodamine B assay relative to control; type: functional; settings: read-out: Activity; outline: as §2
NCI-H23 = assay: Cytotoxicity against human NCI-H23 cells assessed as cell growth at 800 nM by sulforhodamine B assay relative to control; type: functional; settings: read-out: Activity
SF-539 = assay: Cytotoxicity against human SF539 cells assessed as cell growth at 80 nM by sulforhodamine B assay relative to control; type: functional; settings: read-out: Activity
Hs-578T [7] = assay: Cytotoxicity against human Hs578T cells assessed as cell growth at 80 nM by sulforhodamine B assay relative to control; type: functional; settings: read-out: Activity
Pseudomonas aeruginosa = assay: Antimicrobial activity against Pseudomonas aeruginosa ATCC 27853 by CLSI method; type: functional, organism-based
SNB-19 = assay: Cytotoxicity against human SNB19 cells assessed as cell growth at 800 nM by sulforhodamine B assay relative to control; type: functional; settings: read-out: Activity
SN12C [8] = assay: Cytotoxicity against human SN12C cells by sulforhodamine B assay; type: functional; outline: as §1
RPMI-8226 = assay: Cytotoxicity against human RPMI8226 cells assessed as cell growth at 80 nM by sulforhodamine B assay relative to control; type: functional; settings: read-out: Activity
SNB-75 [9] = assay: Cytotoxicity against human SNB75 cells assessed as cell growth at 800 nM by sulforhodamine B assay relative to control; type: functional; settings: read-out: Activity
M14 = assay: Cytotoxicity against human M14 cells assessed as cell growth at 800 nM by sulforhodamine B assay relative to control; type: functional; settings: read-out: Activity
Candida albicans = assay: Antimicrobial activity against Candida albicans ATCC 90028 by CLSI method; type: functional, organism-based
NCI-H522 = assay: Cytotoxicity against human NCI-H522 cells assessed as cell growth at 80 uM by sulforhodamine B assay relative to control; type: functional; settings: read-out: Activity
MCF7 = assay: Cytotoxicity against human MCF7 cells assessed as cell growth at 8 nM by sulforhodamine B assay relative to control; type: functional; settings: read-out: Activity
MDA-MB-231 = assay: Cytotoxicity against human MDA-MB-231 cells assessed as cell growth at 8 nM by sulforhodamine B assay relative to control; type: functional; settings: read-out: Activity
A498 = assay: Cytotoxicity against human A498 cells assessed as cell growth at 80 uM by sulforhodamine B assay relative to control; type: functional; settings: read-out: Activity; outline: as §2
Fusarium sp. = assay: Antimicrobial activity against Fusarium sp. by CLSI method; type: functional, organism-based
IGROV-1 = assay: Cytotoxicity against human IGROV1 cells assessed as cell growth at 8 nM by sulforhodamine B assay relative to control; type: functional; settings: read-out: Activity
MDA-MB-435 = assay: Cytotoxicity against human MDA-MB-435 cells assessed as cell growth at 800 nM by sulforhodamine B assay relative to control; type: functional; settings: read-out: Activity
Escherichia coli = assay: Antimicrobial activity against Escherichia coli ATCC 35218 by CLSI method; type: functional, organism-based
SK-MEL-5 = assay: Cytotoxicity against human SK-MEL-5 cells assessed as cell growth at 8 nM by sulforhodamine B assay relative to control; type: functional; settings: read-out: Activity
SN12C [10] = assay: Cytotoxicity against human SN12C cells assessed as cell growth at 8 nM by sulforhodamine B assay relative to control; type: functional; settings: read-out: Activity
NCI-H460 [11] = assay: Cytotoxicity against human NCI-H460 cells assessed as cell growth at 800 nM by sulforhodamine B assay relative to control; type: functional; settings: read-out: Activity
NCI-H322M = assay: Cytotoxicity against human NCI-H322M cells assessed as cell growth at 80 uM by sulforhodamine B assay relative to control; type: functional; settings: read-out: Activity
SNB-75 [12] = assay: Cytotoxicity against human SNB75 cells by sulforhodamine B assay; type: functional; outline: as §1
HCT-15 = assay: Cytotoxicity against human HCT15 cells assessed as cell growth at 80 uM by sulforhodamine B assay relative to control; type: functional; settings: read-out: Activity
786-0 [13] = assay: Cytotoxicity against human 786-0 cells assessed as cell growth at 80 uM by sulforhodamine B assay relative to control; type: functional; settings: read-out: Activity; outline: as §2
NCI-H460 [14] = assay: Cytotoxicity against human NCI-H460 cells by sulforhodamine B assay; type: functional; outline: as §1
HCC 2998 = assay: Cytotoxicity against human HCC2998 cells by sulforhodamine B assay; type: functional
Outline: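 Run by the NCI Developmental Therapeutics Program on its 60-line human tumour cell panel using the standard procedure. Compounds went through a single-concentration prescreen first, and those active by NCI criteria went on to a five-concentration growth-inhibition test. GI50 is the concentration that cuts growth of treated cells to half that of untreated control cells.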

Structure (SMILES): C/C=C1\NC(=O)[C@H](Cc2ccccc2)NC(=O)[C@@H](C(C)C)NC(=O)[C@@H]([C@@H](C)CC)NC(=O)[C@H](NC(=O)[C@H](NC(=O)[C@H](CCCNCc2ccc(N3CCOCC3)cc2)NC(=O)[C@H]2CCCN2C(=O)[C@H](NC(=O)[C@@H](NC(=O)[C@@H](NC(=O)[C@H](NC(=O)CCCC(C)C)C(C)C)[C@@H](C)O)C(C)C)C(C)C)[C@@H](C)CC)[C@@H](C)OC(=O)[C@H](C(C)C)NC1=O
- growth at 0.08 µM (SF-268 [1]): 103%
- growth at 0.008 µM (OVCAR-4): 103%
- GI50 (OVCAR-3): 617 nM
- TGI (OVCAR-3; read-out: pTGI (converted)): 1860 nM
- growth at 0.008 µM (NCI/ADR-RES): 104%
- growth at 0.8 µM (SK-OV-3 [2]): -35%
- growth at 0.08 µM (SK-MEL-28): 99%
- growth at 80 µM (LOX IMVI): -59%
- growth at 0.008 µM (Hs-578T [3]): 109%
- growth at 0.8 µM (SW-620): 75%
- GI50 (SF-268 [4]): 1450 nM
- growth at 0.08 µM (SK-OV-3 [5]): 101%
- growth at 0.08 µM (786-0 [6]): 93%
- growth at 0.8 µM (BT-549): 89%
- growth at 0.8 µM (NCI-H23): 103%
- growth at 0.08 µM (SF-539): 101%
- growth at 0.08 µM (Hs-578T [7]): 101%
- Activity (Pseudomonas aeruginosa): inactive
- growth at 0.8 µM (SNB-19): 90%
- GI50 (SN12C [8]): 1410 nM
- LC50 (SN12C [8]): > 75900 nM
- TGI (SN12C [8]; read-out: pTGI (converted)): 3310 nM
- growth at 0.08 µM (RPMI-8226): 113%
- growth at 0.8 µM (SNB-75 [9]): 54%
- growth at 0.8 µM (M14): 102%
- pIC50 (Candida albicans): 5.24
- MFC (Candida albicans): > 20 µM
- MIC (Candida albicans): 20 µM (≈ 33.1 µg/mL)
- growth at 80 µM (NCI-H522): -22%
- growth at 0.008 µM (MCF7): 102%
- growth at 0.008 µM (MDA-MB-231): 95%
- growth at 80 µM (A498): -91%
- Activity (Fusarium sp.): Active
- growth at 0.008 µM (IGROV-1): 104%
- growth at 0.8 µM (MDA-MB-435): 94%
- Activity (Escherichia coli): inactive
- growth at 0.008 µM (SK-MEL-5): 105%
- growth at 0.008 µM (SN12C [10]): 86%
- growth at 0.8 µM (NCI-H460 [11]): 104%
- growth at 80 µM (NCI-H322M): -18%
- GI50 (SNB-75 [12]; read-out: GI50): 808 nM
- TGI (SNB-75 [12]; read-out: TGI): 1900 nM
- GI50 (SNB-75 [12]; read-out: pGI50 (converted)): 813 nM
- TGI (SNB-75 [12]; read-out: pTGI (converted)): 1910 nM
- growth at 80 µM (HCT-15): -45%
- growth at 80 µM (786-0 [13]): -66%
- GI50 (NCI-H460 [14]): 2000 nM
- CC50 (NCI-H460 [14]; read-out: pLC50 (the source's name) (converted)): > 75900 nM
- LC50 (HCC 2998): 3310 nM
- GI50 (HCC 2998; read-out: GI50): 250 nM
- TGI (HCC 2998; read-out: TGI): 877 nM
- GI50 (HCC 2998; read-out: pGI50 (converted)): 251 nM
- TGI (HCC 2998; read-out: pTGI (converted)): 871 nM
